Test results from ChEMBL document CHEMBL1121883, “1-(Naphthylalkyl)-1H-imidazole derivatives, a new class of anticonvulsant agents” (J Med Chem, 1981).

Legend:
Mus musculus [1] = test: Compound was evaluated for anticonvulsant activity by maximal electroshock assay(MES) in mice after ip administration; 8-13; format: functional
Procedure, shortened: (§1)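 Male Hilltop ICR-derived mice (19-30 g), groups of 8-10, dosed ip with compound or aqueous vehicle. After 15 min pretreatment, a transcorneal 60-Hz, 50 mA shock was given for 0.2 s. Just before the shock, each mouse was tested on a horizontal wire (10 s). Quantal data were analysed by Litchfield-Wilcoxon to give ED50 with 95% confidence limits.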

Mus musculus [2] = test: Dose of compound causing a neurological deficit in 50% of mice after ip administration; 16 to > 100; format: functional
Procedure, shortened: (§2)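 Traction test in male Hilltop ICR-derived mice (19-30 g, groups of 8-10) just before electroshock, 15 min after ip or 30 min after oral dosing. Mice placed on a 16-gauge, 65-cm copper wire 40 cm above the table; deficit scored as failure to stay on for 10 s. ND50 with 95% limits by Litchfield-Wilcoxon.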

Mus musculus [3] = test: Protective index is defined as ND50 (i.p.) divided by MES ED50(i.p.); format: functional
Procedure, shortened: (§3)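 Ratio of ND50 from the wire traction test to MES ED50, both measured by the same route (ip or oral) in the same animals. Quantal dose-response data for each were evaluated by Litchfield-Wilcoxon.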

Mus musculus [4] = test: Compound was evaluated for anticonvulsant activity by maximal electroshock assay(MES) in mice after ip administration; 23-38; format: functional; procedure, shortened: as §1
Mus musculus [5] = test: Dose of compound causing a neurological deficit in 50% of mice after ip administration; 70-93; format: functional; procedure, shortened: as §2
Mus musculus [6] = test: Dose causing a neurological deficit in 50% of mice after ip administration.; format: functional; procedure, shortened: as §2
Mus musculus [7] = test: Compound was evaluated for anticonvulsant activity by maximal electroshock assay(MES) in mice after ip administration; 27-41; format: functional; procedure, shortened: as §1
Mus musculus [8] = test: Compound was evaluated for anticonvulsant activity by maximal electroshock assay(MES) in mice after ip administration; 38-55; format: functional; procedure, shortened: as §1
Mus musculus [9] = test: Dose of compound causing a neurological deficit in 50% of mice after ip administration; 71-93; format: functional; procedure, shortened: as §2
Mus musculus [10] = test: Dose of compound causing a neurological deficit in 50% of mice after ip administration; 34-82; format: functional; procedure, shortened: as §2
Mus musculus [11] = test: Compound was evaluated for anticonvulsant activity by maximal electroshock assay(MES) in mice after ip administration; 14-24; format: functional; procedure, shortened: as §1
Mus musculus [12] = test: Compound was evaluated for anticonvulsant activity by maximal electroshock assay(MES) in mice after po administration; 34-89; format: functional
Procedure, shortened: (§4)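 Male Hilltop ICR-derived mice (19-30 g), groups of 8-10, given compound or aqueous vehicle orally. The transcorneal 60-Hz shock (50 mA, 0.2 s) followed a 30 min pretreatment and a wire-hang neurological check (10 s). ED50 and 95% confidence limits were obtained from quantal data by the Litchfield-Wilcoxon method.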

Mus musculus [13] = test: Dose of compound causing a neurological deficit in 50% of mice after ip administration; 20-35; format: functional; procedure, shortened: as §2
Mus musculus [14] = test: Dose causing a neurological deficit in 50% of mice following p.o. administration.; format: functional; procedure, shortened: as §2
Mus musculus [15] = test: Protective index defined as ND50 (p.o.) divided by MES ED50(op); format: functional; procedure, shortened: as §3
Mus musculus [16] = test: Dose of compound causing a neurological deficit in 50% of mice after ip administration; 71-111; format: functional; procedure, shortened: as §2
Mus musculus [17] = test: Compound was evaluated for anticonvulsant activity by maximal electroshock assay(MES) in mice after ip administration; 18-28; format: functional; procedure, shortened: as §1
Mus musculus [18] = test: Compound was evaluated for anticonvulsant activity by maximal electroshock assay(MES) in mice after po administration; 33-62; format: functional; procedure, shortened: as §4
Mus musculus [19] = test: Dose of compound causing a neurological deficit in 50% of mice after ip administration; 32-89; format: functional; procedure, shortened: as §2
[20] = Lethal dose was measured in mice after ip administration.; format: toxicity, organism-based; conditions: mouse, in vivo
Procedure, shortened: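 Male Simonsen ICR-derived mice (16-24 g), groups of three, given compound ip in increasing doses within a behavioral screen. Deaths counted on day 5, and LD50 estimated from 5-day survival. Quantal data analysed by the Litchfield-Wilcoxon method.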

Mus musculus [21] = test: Anticonvulsant activity in mouse maximal electroshock assay following i.p. administration.; format: functional; conditions: ip; procedure, shortened: as §1
Mus musculus [22] = test: compound was evaluated for anticonvulsant activity by maximal electroshock assay(MES) in mice after po administration.; format: functional
Procedure, shortened: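 Male Hilltop ICR-derived mice, 19-30 g, groups of 8-10, dosed orally with compound or aqueous vehicle. Transcorneal electroshock (50 mA, 60 Hz, 0.2 s) delivered 30 min after dosing, immediately after a wire-hang neurological test. ED50 with 95% confidence limits estimated from quantal data by Litchfield-Wilcoxon.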

Rattus norvegicus [23] = test: Compound was evaluated for anticonvulsant activity by maximal electroshock assay(MES) in rat after po administration.; format: functional
Procedure, shortened: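 Male Simonsen Sprague-Dawley-derived rats, 80-110 g, groups of 8-10, dosed with compound or aqueous vehicle; pretreatment 15 min after ip or 30 min after oral dosing. Transcorneal electroshock, 150 mA, 60 Hz, 0.2 s, given after the wire test. ED50 with 95% confidence limits from quantal data by Litchfield-Wilcoxon.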

Rattus norvegicus [24] = test: Dose of compound causing a neurological deficit in 50% of rat after ip administration.; format: functional
Procedure, shortened: (§5)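 Rats (Simonsen Sprague-Dawley-derived, 80-110 g, groups of 8-10) placed on a suspended 16-gauge, 65-cm copper wire just before electroshock. Deficit scored as inability to remain for 8 s. Pretreatment was 15 min ip or 30 min oral. Quantal data analysed by Litchfield-Wilcoxon to give ND50 with 95% limits.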

Rattus norvegicus [25] = test: Dose of compound causing a neurological deficit in 50% of rat after po administration.; format: functional; procedure, shortened: as §5
Rattus norvegicus [26] = test: Compound was evaluated for anticonvulsant activity by maximal electroshock assay(MES) in rat after ip administration.
Mus musculus [27] = test: Compound was evaluated for anticonvulsant activity by maximal electroshock assay(MES) in mice after po administration.; format: functional; procedure, shortened: as §4
Mus musculus [28] = test: Compound was evaluated for anticonvulsant activity by maximal electroshock assay(MES) in mice after ip administration; 20-42; format: functional; procedure, shortened: as §1
Mus musculus [29] = test: Compound was evaluated for anticonvulsant activity by maximal electroshock assay(MES) in mice after ip administration; 37-68; format: functional; procedure, shortened: as §1
Mus musculus [30] = test: Compound was evaluated for anticonvulsant activity by maximal electroshock assay(MES) in mice after po administration; 55-103; format: functional; procedure, shortened: as §4
Mus musculus [31] = test: Compound was evaluated for anticonvulsant activity by maximal electroshock assay(MES) in mice after ip administration; 20-28; format: functional; procedure, shortened: as §1

## COC(CCn1ccnc1)c1ccc2ccccc2c1.O=S(=O)(O)O (stereo not given)
Mus musculus [1]
  ED50: 11 mg/kg
Mus musculus [2]
  ND50: >39 mg/kg
Mus musculus [3]
  PI: 3.5

## CC(C)c1ccc(C(=O)Cn2ccnc2)c2ccccc12.Cl
Mus musculus [4]
  ED50: 28 mg/kg
Mus musculus [5]
  ND50: 81 mg/kg
Mus musculus [3]
  PI: 2.9

## c1ccc2cc(C3(CCn4ccnc4)OCCO3)ccc2c1
Mus musculus [6]
  ND50: >100 mg/kg
Mus musculus [3]
  PI: >2.9
Mus musculus [7]
  ED50: 35 mg/kg

## Cl.Clc1ccc(OC(Cn2ccnc2)c2ccc3ccccc3c2)cc1 (stereo not given)
Mus musculus [8]
  ED50: 46 mg/kg
Mus musculus [9]
  ND50: 82 mg/kg
Mus musculus [3]
  PI: 1.8

## COC(Cn1ccnc1)c1cccc2ccccc12 (stereo not given)
Mus musculus [10]
  ND50: 51 mg/kg
Mus musculus [11]
  ED50: 19 mg/kg
Mus musculus [3]
  PI: 2.7

## CC1CCOC(Cn2ccnc2)(c2ccc3ccccc3c2)O1 (stereo not given)
Mus musculus [12]
  ED50: 56 mg/kg
Mus musculus [13]
  ND50: 26 mg/kg
Mus musculus [14]
  ND50: >100 mg/kg
Mus musculus [15]
  PI: >1.8
Mus musculus [3]
  PI: 1.4

## CCC(=O)OC(Cn1ccnc1)c1ccc2ccccc2c1.Cl (stereo not given)
Mus musculus [16]
  ND50: 83 mg/kg
Mus musculus [17]
  ED50: 23 mg/kg
Mus musculus [3]
  PI: 3.6

## CC1(C)COC(Cn2ccnc2)(c2ccc3ccccc3c2)OC1.Cl
Mus musculus [18]
  ED50: 47 mg/kg
Mus musculus [19]
  ND50: 52 mg/kg
Mus musculus [14]
  ND50: >100 mg/kg
[20]
  LD50: > 100 mg/kg
Mus musculus [15]
  PI: >2.1
Mus musculus [3]
  PI: 2

## O=C1NC(=O)C(c2ccccc2)(c2ccccc2)N1 [PHENYTOIN]
Mus musculus [21]
  ED50: 13 mg/kg
Mus musculus [6]
  ND50: >300 mg/kg
Mus musculus [14]
  ND50: >200 mg/kg
[20]
  LD50: > 300 mg/kg
Mus musculus [22]
  ED50: 22 mg/kg
Rattus norvegicus [23]
  ED50: 85 mg/kg
Rattus norvegicus [24]
  ND50: >300 mg/kg
Rattus norvegicus [25]
  ND50: >300 mg/kg
Mus musculus [3]
  PI: >23.1
Rattus norvegicus [26]
  ED50: 21 mg/kg

## COc1ccc2cc(C(=O)Cn3ccnc3)ccc2c1.Cl
Mus musculus [27]
  ED50: > 100 mg/kg
Mus musculus [28]
  ED50: 31 mg/kg
Mus musculus [6]
  ND50: >100 mg/kg
Mus musculus [14]
  ND50: >100 mg/kg
[20]
  LD50: > 100 mg/kg
Mus musculus [3]
  PI: >3.3

## Cl.O=C(Cn1ccnc1)c1ccc2cc(Cl)ccc2c1
Mus musculus [29]
  ED50: 51 mg/kg
Mus musculus [6]
  ND50: >100 mg/kg
Mus musculus [3]
  PI: >2

## Cc1ccc2cc(C(=O)Cn3ccnc3)ccc2c1.Cl
Mus musculus [30]
  ED50: 76 mg/kg
Mus musculus [6]
  ND50: >100 mg/kg
Mus musculus [14]
  ND50: >150 mg/kg
Mus musculus [31]
  ED50: 24 mg/kg
[20]
  LD50: > 100 mg/kg
Mus musculus [15]
  PI: >2
Mus musculus [3]
  PI: >4.3
